# Screening results deposited in PubChem by several laboratories.
# Shown are actives, neighbours in structure and some others; about 1.8% of the full set was active somewhere.
# AI-2 QS modul = Vibrio harveyi AI-2 quorum sensing modulation | activity change, % at 7.5 µM | Vibrio harveyi JMH597 AI-2 luminescence/OD600 ratio, 9 h; stronger effect = lower value; strain lacks LuxN and CqsS sensors; 0 = neutral-control median | 300,000 tested, 0.4% active; in the data active = activity change below about -75%, passing the limit was not always enough; inconclusive = no clear call, values can overlap the other calls;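 also: luminescence divided by OD600 gain over 9 h not by final OD600 alone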
# LANA-H2B inh = blocks KSHV LANA binding to histone H2A/H2B; Q9QR71; cell-free LANA-H2A/H2B peptide, fluorescence polarization; inhibition, % (test concentration not listed); 320,000 tested, 0.6% active; AID 2629; in the data active = inhibition mostly above about 10%, no sharp cut-off; inactive = mostly below about 6.7%
# HDAC3 inh = human HDAC3 inhibition; O15379; recombinant HDAC3, fluorogenic peptide/trypsin coupled, fluorescence; inhibition, % at 8.3 µM; 320,000 tested, 0.15% active; AID 2718; in the data active = inhibition above about 26%, passing the limit was not always enough; inconclusive = no clear call, values can overlap the other calls
# ATG4B inh = blocks human ATG4B protease cleavage of LC3 substrate; Q9Y4P1; ATG4B cleavage of LC3-PLA2, NBD-HPC fluorescence, 1 h; inhibition, % at 8.33 µM; 340,000 tested, 0.51% active; AID 504462; in the data active = inhibition above about 40%
# Target sequence (Q9Y4P1 whole entry, looked up): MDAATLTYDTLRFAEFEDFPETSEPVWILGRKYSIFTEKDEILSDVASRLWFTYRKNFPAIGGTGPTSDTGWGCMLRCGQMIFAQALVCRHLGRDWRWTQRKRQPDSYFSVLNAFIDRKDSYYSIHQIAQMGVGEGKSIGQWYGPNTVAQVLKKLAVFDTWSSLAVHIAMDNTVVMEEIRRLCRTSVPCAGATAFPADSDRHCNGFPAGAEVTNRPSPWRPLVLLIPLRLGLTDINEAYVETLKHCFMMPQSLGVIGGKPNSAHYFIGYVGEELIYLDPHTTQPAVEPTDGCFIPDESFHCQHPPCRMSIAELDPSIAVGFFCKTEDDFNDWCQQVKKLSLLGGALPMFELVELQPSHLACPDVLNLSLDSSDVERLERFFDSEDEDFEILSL
# A1 inh = inhibitors of the anti-apoptotic protein A1, read as caspase activation; MEF A1-2A-BIM cells, Caspase-Glo 3/7 luminescence, 3 h; percent of clofoctol response, vehicle zero; caspase activation, % (no concentration beside the values); 330,000 tested, 0.066% active;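 active = over half of replicate activation scores above 10%, or exactly half above 10 with the replicate mean above 10; inconclusive = replicate mean below 10 yet half the replicates above 10; inactive = over half of replicates below 10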
# HKDC1 inhibitor = HKDC1 (human) hexokinase inhibition; Q2TB90; recombinant HKDC1, G6PDH/diaphorase resazurin coupled fluorescence; inhibition, % at 20 µM; 340,000 tested, 0.16% active; AID 493160;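 active = inhibition above about 35% when tested at 20 µM, limit read from the data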;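 also: plate controls were DMSO wells with enzyme for no effect and DMSO wells lacking enzyme for full effect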
#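 Test system: recombinant HKDC1 (HK5) hexokinase enzyme, produced in-house / Doses: 20 µM test compound, 1% DMSO / Timing: 90 min, room temperature / Detection: G6PDH/diaphorase-coupled fluorescence, 1 mM NADP, 100 µM resazurin, 525/613 nm / Control set: DMSO wells with and without enzyme mix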
# JMH597 growth = retest: blocks Vibrio harveyi JMH597 growth; growth inhibition, % at 7.5 µM; OD600 absorbance, 9 h; lacks LuxN and CqsS sensors; shares compounds with AI-2 QS modul; 750 tested, 1% active;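 active = every replicate shows growth inhibition above 50%; inconclusive = at least half, but not all, replicates pass that cutoff; inactive = fewer than half of replicates pass it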
# BB721 const-QS lum = retest counter-screen: BB721 constitutive quorum sensing luminescence decrease; Vibrio harveyi BB721 luminescence, 9 h; AID 2727; inhibition, % at 7.5 µM; 750 tested, 95% active; shares compounds with AI-2 QS modul;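 active = inhibition above about 80% in every replicate, not just on average, limit read from the data; inconclusive = at least half of replicates past the limit, but not all; inactive = fewer than half of replicates past the limit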
# BB721 growth rt = retest: blocks Vibrio harveyi BB721 growth | shares compounds with AI-2 QS modul | OD600 absorbance, 9 h | growth inhibition, % at 7.5 µM | 750 tested, 3% active | AID 2728;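 active = every replicate shows growth inhibition above 50%; inconclusive = at least half but not all replicates above 50% inhibition; inactive = under half of replicates above 50% inhibition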
# JMH597 AI-2 mod = Vibrio harveyi AI-2 signaling luminescence modulation – JMH597 strain, confirmation. Vibrio harveyi JMH597 AI-2 quorum sensing luminescence, 9 h; luxN and CqsS knockout, AI-2 only. inhibition, % at 7.5 µM. 750 tested, 97% active. shares compounds with AI-2 QS modul;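 active = every replicate shows more than 75% inhibition of signal versus neutral control wells; inconclusive = half to three quarters of replicates exceed 75% inhibition; inactive = fewer than half of replicates exceed 75% inhibition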
# The depositor's hits bear a star; ? = inconclusive; / = no result given.
SMILES,AI-2 QS modul,LANA-H2B inh,HDAC3 inh,ATG4B inh,A1 inh,HKDC1 inhibitor,JMH597 growth,BB721 const-QS lum,BB721 growth rt,JMH597 AI-2 mod
CCN(CC)S(=O)(=O)c1ccc(N2CCOCC2)c(NC(=O)COc2ccccc2)c1,7,-1,9,26,0,-5,/,/,/,/
Cc1ccc(NC(=O)CCc2ccc(C)o2)cc1,?,1,-6,4,2,2,23,87*,2,92*
O=C(O)c1ccc(N/N=C/c2ccc(-c3ccc(Cl)cc3Cl)o2)cc1,-90*,-9,/,5,-1,-3,19,98*,1,97*
COCCNC(=O)C(=O)NNC(=O)COc1ccc(OC)cc1,12,20*,0,-12,0,-7,/,/,/,/
CCOc1ccc(C(C)=O)cc1COc1cccnc1[N+](=O)[O-],11,2,3,-2,-1,0,/,/,/,/
Cc1cc(NC(=O)CCC(=O)N(Cc2ccco2)C2(C(=O)NC3CCCCC3)CCCCC2)no1,9,4,-1,-15,0,1,/,/,/,/
Cc1ccc(OCCC(=O)Nc2ccc(F)c(F)c2)cc1,-86*,-2,4,5,0,-3,15,94*,11,94*
CCOC(=O)C1=C(C)NC(=S)NC1C (stereo not given),-82*,5,1,1,0,14,27,56,31,72
COC(=O)N/N=C/c1ccc(-c2ccc(Cl)cc2Cl)o1,12,-2,-8,8,1,2,/,/,/,/
Cc1ccc(C(=O)NCCc2ccc(S(=O)(=O)N3CCCC3)cc2)cc1,-79*,-2,-3,-2,0,-4,20,93*,12,96*
O=C(NCc1cccs1)C(=O)c1c[nH]c2ccccc12,-92*,2,5,-11,1,-15,20,97*,-1,98*
O=C(Cn1c(=O)oc2cc(S(=O)(=O)N3CCCC3)ccc21)NCc1ccccn1,-97*,6,-3,0,1,0,6,99*,-52,99*
Cc1nn(Cc2ccc(Cl)cc2)c(C)c1NC(=O)c1c(-c2ccccc2)noc1C,-80*,4,6,-8,0,-4,1,93*,-8,94*
Cc1ccc(C(=O)NNC(=O)c2ccc(S(=O)(=O)N3CCCCC3)cc2)cc1,/,6,-3,5,-1,-3,/,/,/,/
CCn1c(/C=C/c2cccc([N+](=O)[O-])c2)nc2ccccc2c1=O,13,-5,4,-15,0,7,/,/,/,/
CN(C)S(=O)(=O)c1ccc(NC(=O)COc2ncnc3sccc23)cc1,-97*,2,-9,-1,0,2,-2,100*,5,100*
CCCCn1c(NC(=O)c2ccccc2Cl)c(C#N)c2nc3ccccc3nc21,1,-11,5,32,0,17,/,/,/,/
CC(O)CNC1c2ccccc2CC1O (stereo not given),/,/,/,-6,/,-6,/,/,/,/
O=Cc1ccc(F)c([B-](F)(F)F)c1,/,/,/,-2,/,-4,/,/,/,/
C=CC[n+]1c(-c2ccc(OCC)cc2)csc1NNC(=O)Nc1ccccc1,26,-2,6,1,0,-2,/,/,/,/
O=c1cc(-c2ccccc2Cl)oc2c(Br)ccc(O)c12,17,-3,-4,4,-1,0,/,/,/,/
CCOC(=O)c1c(NC(=O)C(C)N2CCN(S(=O)(=O)c3cccs3)CC2)sc2c1CCC(C)C2 (stereo not given),33,-2,0,36,-1,-12,/,/,/,/
O=C(OC1CCCCC1)c1ccc(NC(=O)c2ccco2)cc1,-79*,-4,10,9,-1,1,25,85*,?,90*
CN(C)c1cc[n+](CC(=O)Nc2ccc(Cl)c([N+](=O)[O-])c2)cc1,-87*,2,0,2,0,-5,4,96*,-5,97*
O=C(c1cc2cc(Cl)ccc2[nH]1)N1CCN(C(=O)c2ccco2)CC1,-94*,-4,0,-8,-1,1,15,97*,15,98*
SMILES,AI-2 QS modul,LANA-H2B inh,HDAC3 inh,ATG4B inh,A1 inh,HKDC1 inhibitor,JMH597 growth,BB721 const-QS lum,BB721 growth rt,JMH597 AI-2 mod
COc1ccc(OCC(=O)Nc2ccc(S(=O)(=O)N3CCCC3)cc2)cc1,?,6,3,2,0,-2,24,95*,28,99*
O=C(c1cc(-c2ccc(O)cc2)on1)N1CCCCCC1,-78*,-3,2,-10,1,0,3,93*,-5,96*
O=CNC1c2ccccc2CCc2ccccc21,/,/,/,15,/,-3,/,/,/,/
O=[N+]([O-])c1cccc(-c2csc(Nc3ccccc3)n2)c1,11,-1,-8,6,1,-4,/,/,/,/
Cc1ccc(C)c(C(=O)COC(=O)C2CCN(c3ccc(C(F)(F)F)cn3)CC2)c1,1,-5,6,7,-1,-1,/,/,/,/
Cc1nnc(SCC2=C(C(=O)O)N3C(=O)C(NC(=O)Cn4cnnn4)C3SC2)s1 (stereo not given),15,6,-2,4,0,5,/,/,/,/
COc1ccc(C/C(N)=N/OC(=O)c2cccs2)cc1,-84*,-3,-1,5,1,-12,39,97*,22,98*
COc1ccc(Cl)cc1N(CC(=O)N1CCCC1)S(C)(=O)=O,?,2,-2,3,0,0,-12,-7,6,-7
COc1ccc2c(CC(=O)OCc3nc4ccsc4c(=O)[nH]3)coc2c1,/,8,2,0,0,0,/,/,/,/
COc1ccccc1/C=C\C=N\n1c(C2CCCCC2)n[nH]c1=S,?,4,0,1,0,-2,24,94*,24,97*
